For one assay, the system named is HCT-116. In words: Antiproliferative activity against human HCT116 cells after 72 hrs by MTT assay. In kind it is functional, cell-based. The note with it: HCT-116, 72 h.
The next assay relates to Raji. In words: Antiproliferative activity against human Raji cells after 72 hrs by MTT assay. It is filed as functional, cell-based. The essentials:
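Log-phase cells were plated at 10000-15000 per well and exposed to serial concentrations after 24 h for 72 h. Read-out was MTT for 1-3 h, then 20% SDS overnight and absorbance at 570 nm. IC50 was calculated from growth versus untreated control, as mean ± SEM of at least three independent experiments.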

For the next assay, the system named is MM1.S. In words: Antiproliferative activity against human MM1S cells after 72 hrs by MTT assay. It is filed as functional, cell-based.
Assay [1] has as its target T1, Serine/threonine-protein kinase mTOR (Homo sapiens, UniProt P42345). In words: Inhibition of recombinant N-terminal FLAG-tagged human mTOR (1362 to end residues) using ULight-4E-BP1 (Thr37/46) peptide as substrate after 1 hr by fluorescence assay. In outline:
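mTOR enzyme, ATP, compound and ULight-4E-BP1 (Thr37/46) peptide in kinase buffer were incubated 1 h at room temperature. EDTA quench plus Eu-anti-phospho-4E-BP1 antibody was added and equilibrated 1 h. TR-FRET was read at excitation 320 or 340 nm and emission 665 nm. Curves were fitted, and values are means of at least two experiments.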

The subject of the next assay is MV4-11. In words: Antiproliferative activity against human MV4-11 cells after 72 hrs by MTT assay. In kind it is functional, cell-based. The note with it: MV4-11, 72 h.
The subject of a further assay is OCI-AML2. Description: Antiproliferative activity against human OCI-AML2 cells after 72 hrs by MTT assay. In kind it is functional, cell-based. The note with it: OCI-AML2, 72 h.
The test system of a further assay is OCI-AML-3. In words: Antiproliferative activity against human OCI-AML3 cells after 72 hrs by MTT assay. In kind it is functional, cell-based. The note with it: OCI-AML-3, 72 h.
Assay [2] has as its target T2, PI3-kinase p110-alpha/p85-alpha (Homo sapiens) (UniProt P27986+P42336). Description: Inhibition of recombinant human full length N-terminal His-tagged/untagged p110alpha/p85alpha expressed in baculovirus expression system at 1000 nM using PIP2 as substrate after 1 hr by Kinase-Glo reagent-based assay relative to control. In outline: (§1)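 PI3Kα (p110α/p85α) incubated with PIP2 substrate and ATP in kinase buffer for 1 h at room temperature. Kinase-Glo reagent was then added for 15 min before luminescence read-out. Inhibition rate at 100 or 1000 nM is the mean of at least two experiments.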

The target of assay [3] is T2, PI3-kinase p110-alpha/p85-alpha (Homo sapiens). In words: Inhibition of recombinant human full length N-terminal His-tagged/untagged p110alpha/p85alpha expressed in baculovirus expression system at 100 nM using PIP2 as substrate after 1 hr by Kinase-Glo reagent-based assay relative to control. The essentials:
as §1

A further assay deals with MCF7. Description: Antiproliferative activity against human MCF7 cells after 72 hrs by MTT assay. It is filed as functional, cell-based. Particulars: MCF7, 72 h.
Assay [4] addresses T2, PI3-kinase p110-alpha/p85-alpha (Homo sapiens). In words: Inhibition of recombinant human full length N-terminal His-tagged/untagged p110alpha/p85alpha expressed in baculovirus expression system at 500 nM using PIP2 as substrate after 1 hr by Kinase-Glo reagent-based assay relative to control.
Assay [5] concerns the target T1, Serine/threonine-protein kinase mTOR. Description: Inhibition of recombinant N-terminal FLAG-tagged human mTOR (1362 to end residues) at 500 nM using ULight-4E-BP1 (Thr37/46) peptide as substrate after 1 hr by fluorescence assay relative to control.
In a further assay the target is Histone deacetylase 1 (Homo sapiens, UniProt Q13547). Description: Inhibition of recombinant full length HDAC1 (unknown origin) using Ac-peptide-AMC as substrate preincubated for 15 mins followed by substrate addition and measured after 1 hr by fluorescence assay.
For another assay, the target named is Histone deacetylase 2 (Homo sapiens, UniProt Q92769). Description: Inhibition of recombinant full length human HDAC2 expressed in baculovirus expression system using Ac-peptide-AMC as substrate preincubated for 15 mins followed by substrate addition and measured after 1 hr by fluorescence assay.
The next assay has as its target Histone deacetylase 3 (Homo sapiens, UniProt O15379). In words: Inhibition of recombinant full length HDAC3 (unknown origin) using Ac-peptide-AMC as substrate preincubated for 15 mins followed by substrate addition and measured after 1 hr by fluorescence assay.
For another assay, the target named is Histone deacetylase 8 (Homo sapiens, UniProt Q9BY41). Description: Inhibition of recombinant full length C-terminal His-tagged human HDAC8 expressed in baculovirus expression system using Ac-peptide-AMC as substrate preincubated for 15 mins followed by substrate addition and measured after 1 hr by fluorescence assay.
The target of assay [6] is Protein deacetylase HDAC6 (Homo sapiens, UniProt Q9UBN7). In words: Inhibition of recombinant full length HDAC6 (unknown origin) using Ac-peptide-AMC as substrate preincubated for 15 mins followed by substrate addition and measured after 1 hr by fluorescence assay.
The target of assay [7] is Polyamine deacetylase HDAC10 (Homo sapiens, UniProt Q969S8). Description: Inhibition of recombinant full length N-terminal FLAG-tagged human HDAC10 expressed in baculovirus infected sf9 cells using Ac-peptide-AMC as substrate preincubated for 15 mins followed by substrate addition and measured after 1 hr by fluorescence assay.
Sequence of Polyamine deacetylase HDAC10 (Q969S8 whole entry): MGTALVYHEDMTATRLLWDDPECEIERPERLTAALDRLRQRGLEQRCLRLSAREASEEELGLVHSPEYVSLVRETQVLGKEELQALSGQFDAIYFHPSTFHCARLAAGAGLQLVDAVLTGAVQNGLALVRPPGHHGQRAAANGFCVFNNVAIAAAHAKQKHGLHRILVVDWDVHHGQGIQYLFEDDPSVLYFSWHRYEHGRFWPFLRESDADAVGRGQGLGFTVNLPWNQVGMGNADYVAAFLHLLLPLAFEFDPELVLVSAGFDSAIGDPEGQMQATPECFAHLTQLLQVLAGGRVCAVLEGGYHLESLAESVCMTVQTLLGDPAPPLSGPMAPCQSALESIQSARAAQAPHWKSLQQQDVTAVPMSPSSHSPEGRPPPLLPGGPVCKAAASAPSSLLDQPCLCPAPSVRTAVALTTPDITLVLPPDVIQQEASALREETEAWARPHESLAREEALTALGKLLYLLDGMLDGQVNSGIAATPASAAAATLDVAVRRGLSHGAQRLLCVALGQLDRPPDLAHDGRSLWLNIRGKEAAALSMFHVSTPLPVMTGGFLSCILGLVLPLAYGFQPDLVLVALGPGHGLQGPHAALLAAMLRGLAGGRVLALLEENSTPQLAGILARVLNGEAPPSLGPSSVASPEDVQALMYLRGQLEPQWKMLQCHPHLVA

Sequence of Histone deacetylase 1 (Q13547 whole entry): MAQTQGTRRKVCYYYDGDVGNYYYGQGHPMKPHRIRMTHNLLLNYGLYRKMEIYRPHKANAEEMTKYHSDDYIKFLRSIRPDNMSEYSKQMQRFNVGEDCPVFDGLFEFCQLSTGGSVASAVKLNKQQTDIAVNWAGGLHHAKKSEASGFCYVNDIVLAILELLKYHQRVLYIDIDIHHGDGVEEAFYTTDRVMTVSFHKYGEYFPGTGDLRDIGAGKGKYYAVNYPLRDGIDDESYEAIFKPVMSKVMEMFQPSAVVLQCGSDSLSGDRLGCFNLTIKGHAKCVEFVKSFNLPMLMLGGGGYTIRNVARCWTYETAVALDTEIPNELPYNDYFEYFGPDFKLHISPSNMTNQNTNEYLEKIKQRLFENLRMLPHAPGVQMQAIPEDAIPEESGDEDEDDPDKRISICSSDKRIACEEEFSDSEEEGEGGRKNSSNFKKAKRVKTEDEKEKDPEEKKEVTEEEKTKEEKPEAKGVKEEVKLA
Sequence of Histone deacetylase 8 (Q9BY41 whole entry): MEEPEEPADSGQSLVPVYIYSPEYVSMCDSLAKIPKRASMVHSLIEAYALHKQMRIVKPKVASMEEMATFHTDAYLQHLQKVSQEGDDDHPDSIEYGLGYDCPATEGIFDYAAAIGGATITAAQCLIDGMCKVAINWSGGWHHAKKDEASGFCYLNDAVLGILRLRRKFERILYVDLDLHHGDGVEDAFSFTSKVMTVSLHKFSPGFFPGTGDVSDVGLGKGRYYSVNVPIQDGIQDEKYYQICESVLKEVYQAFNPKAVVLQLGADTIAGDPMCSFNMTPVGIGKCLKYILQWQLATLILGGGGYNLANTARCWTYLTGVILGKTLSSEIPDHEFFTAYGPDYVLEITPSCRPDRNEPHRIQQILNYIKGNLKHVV
Sequence of Histone deacetylase 3 (O15379 whole entry): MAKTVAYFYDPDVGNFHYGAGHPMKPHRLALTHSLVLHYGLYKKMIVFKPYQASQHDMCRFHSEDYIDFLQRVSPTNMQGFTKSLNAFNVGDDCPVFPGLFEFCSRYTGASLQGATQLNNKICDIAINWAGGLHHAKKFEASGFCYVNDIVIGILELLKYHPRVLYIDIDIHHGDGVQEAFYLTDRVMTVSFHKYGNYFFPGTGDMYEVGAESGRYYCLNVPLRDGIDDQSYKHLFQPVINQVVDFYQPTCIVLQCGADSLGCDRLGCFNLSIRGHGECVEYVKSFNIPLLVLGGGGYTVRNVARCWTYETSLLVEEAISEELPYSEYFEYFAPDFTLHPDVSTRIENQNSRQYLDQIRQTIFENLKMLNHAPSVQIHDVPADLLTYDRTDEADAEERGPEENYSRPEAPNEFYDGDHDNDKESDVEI
Sequence of Histone deacetylase 2 (Q92769 whole entry): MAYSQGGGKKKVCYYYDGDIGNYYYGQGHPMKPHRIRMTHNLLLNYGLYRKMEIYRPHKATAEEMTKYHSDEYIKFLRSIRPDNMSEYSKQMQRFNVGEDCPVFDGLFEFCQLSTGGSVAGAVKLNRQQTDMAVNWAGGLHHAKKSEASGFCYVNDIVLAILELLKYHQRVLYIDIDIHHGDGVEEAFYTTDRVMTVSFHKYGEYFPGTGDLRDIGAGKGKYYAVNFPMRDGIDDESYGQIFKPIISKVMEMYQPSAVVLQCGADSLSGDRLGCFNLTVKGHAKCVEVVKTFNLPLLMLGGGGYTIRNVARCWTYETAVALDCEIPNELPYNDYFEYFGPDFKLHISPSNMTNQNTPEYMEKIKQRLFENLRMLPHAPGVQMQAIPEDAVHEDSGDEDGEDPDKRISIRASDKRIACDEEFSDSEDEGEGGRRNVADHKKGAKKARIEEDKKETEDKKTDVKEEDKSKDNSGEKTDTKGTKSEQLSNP
Sequence of Protein deacetylase HDAC6 (Q9UBN7 whole entry): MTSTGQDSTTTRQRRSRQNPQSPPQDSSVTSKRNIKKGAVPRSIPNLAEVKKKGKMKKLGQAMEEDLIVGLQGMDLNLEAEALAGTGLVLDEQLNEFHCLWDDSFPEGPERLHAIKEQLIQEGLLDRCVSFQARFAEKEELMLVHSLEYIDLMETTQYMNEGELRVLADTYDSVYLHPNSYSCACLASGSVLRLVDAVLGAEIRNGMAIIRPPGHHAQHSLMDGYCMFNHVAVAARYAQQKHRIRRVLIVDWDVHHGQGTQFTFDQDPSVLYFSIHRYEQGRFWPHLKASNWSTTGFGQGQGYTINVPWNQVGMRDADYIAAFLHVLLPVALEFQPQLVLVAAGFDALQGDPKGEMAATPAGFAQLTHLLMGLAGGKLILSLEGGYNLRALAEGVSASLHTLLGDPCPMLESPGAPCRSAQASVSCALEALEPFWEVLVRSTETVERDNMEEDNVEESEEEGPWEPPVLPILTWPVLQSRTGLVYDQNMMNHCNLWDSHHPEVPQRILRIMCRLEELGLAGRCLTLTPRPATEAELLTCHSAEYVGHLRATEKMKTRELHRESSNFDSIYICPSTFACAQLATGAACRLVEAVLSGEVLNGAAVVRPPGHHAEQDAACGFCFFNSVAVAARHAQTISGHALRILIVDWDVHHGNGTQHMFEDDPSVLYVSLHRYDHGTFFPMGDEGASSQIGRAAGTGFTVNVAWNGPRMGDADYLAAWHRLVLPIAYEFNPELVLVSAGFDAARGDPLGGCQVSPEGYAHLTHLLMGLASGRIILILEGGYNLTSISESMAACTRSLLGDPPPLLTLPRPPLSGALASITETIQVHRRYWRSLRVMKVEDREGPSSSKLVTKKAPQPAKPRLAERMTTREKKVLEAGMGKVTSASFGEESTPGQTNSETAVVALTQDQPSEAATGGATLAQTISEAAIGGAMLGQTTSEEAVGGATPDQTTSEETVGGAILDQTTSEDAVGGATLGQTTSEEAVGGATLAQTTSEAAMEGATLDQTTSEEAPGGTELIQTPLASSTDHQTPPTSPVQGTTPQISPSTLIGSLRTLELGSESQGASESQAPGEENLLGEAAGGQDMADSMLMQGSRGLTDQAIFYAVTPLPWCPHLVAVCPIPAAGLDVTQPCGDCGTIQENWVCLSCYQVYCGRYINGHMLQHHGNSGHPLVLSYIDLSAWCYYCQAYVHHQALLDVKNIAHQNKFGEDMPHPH

`CN1CCN(C(=O)Nc2ccc(-c3nc(N4CCOCC4)c4cnn(CCCCCCC(=O)NO)c4n3)cc2)CC1`: the IC50 in the assay on HCT-116 amounted to 83.5 nM; in the assay with Raji it was 70.4 nM; with MM1.S, 62.2 nM; in assay [1] it was 3.4 nM; with MV4-11, 7.01 nM; in the assay with OCI-AML2 it was 8.55 nM. This molecule also registered a half-maximal inhibitory concentration (IC50) with OCI-AML-3 of 35.3 nM. For the same molecule, the inhibition was 98.1% in [2] and 52.7% in assay [3].
For the molecule `Nc1ccc(-c2nc(N3CCOCC3)c3cnn(CCCCCCC(=O)NO)c3n2)cc1`, the IC50 with HCT-116 came to 7.1 nM; in the assay with Raji, 7.1 nM; with MCF7, 63.7 nM; with MM1.S it was 18.9 nM; at Histone deacetylase 1 it was 0.21 nM; on Histone deacetylase 2, 1.6 nM. Moreover, the IC50 came to 4.21 nM on Histone deacetylase 3; 35.7 nM at Histone deacetylase 8; 2.43 nM in assay [6]; 1.43 nM in assay [7]; 40 nM in assay [1]. In addition, the inhibition in assay [4] is 16%; in [5], 95%.
In the case of `O=C(CCCCCCn1ncc2c(N3CCOCC3)nc(-c3ccc(NC(=O)N4CCOCC4)cc3)nc21)NO`, the IC50 worked out at 100 nM in the assay with HCT-116; 14.6 nM in the assay with Raji; 27.8 nM with MM1.S; 12.6 nM with MV4-11; 29 nM with OCI-AML2; 30.1 nM in the assay on OCI-AML-3.
Consider `O=C(CCCCCCn1ncc2c(N3CCOCC3)nc(-c3ccc(NC(=O)N4CCNCC4)cc3)nc21)NO`, for which the IC50 with HCT-116 was 111 nM; with Raji, 127 nM; with MM1.S, 126 nM; in the assay on MV4-11 it was 26.5 nM; in the assay on OCI-AML2 it was 32.8 nM; in the assay with OCI-AML-3, 40.1 nM.
For the molecule `CCN1CCN(C(=O)Nc2ccc(-c3nc(N4CCOCC4)c4cnn(CCCCCCC(=O)NO)c4n3)cc2)CC1`, the IC50 is 42.9 nM in the assay with HCT-116; 34.8 nM in the assay with Raji; 52.1 nM in the assay on MM1.S; 3.1 nM in assay [1]; 5.86 nM with MV4-11; 3.97 nM in the assay on OCI-AML2. For the same molecule, in the assay on OCI-AML-3, it took 8.01 nM to reach half-maximal inhibition (IC50). For the same molecule, the inhibition is 83.4% in [2] and 69.3% in [3].
Consider `O=C(CCCCCCn1ncc2c(N3CCOCC3)nc(-c3ccc(NC(=O)N4CCSCC4)cc3)nc21)NO`, for which the IC50 in the assay on HCT-116 was found to be 68 nM; in the assay on Raji, 148 nM; in the assay on MM1.S, 39.2 nM; in the assay on MV4-11, 13.9 nM; in the assay with OCI-AML2, 16.9 nM; with OCI-AML-3, 15 nM.

(Values after ChEMBL document CHEMBL4411315, “Discovery of Novel Dual Histone Deacetylase and Mammalian Target of Rapamycin Target Inhibitors as a Promising Strategy for Cancer Therapy” (J Med Chem, 2019).)
